Measurements reported in ChEMBL document CHEMBL3774372, “Design, physico-chemical properties and biological evaluation of some new N-[(phenoxy)alkyl]- and N-{2-[2-(phenoxy)ethoxy]ethyl}aminoalkanols as anticonvulsant agents” (Bioorg Med Chem, 2016).
The source made the active and inactive calls.

Legend:
Mus musculus [1] = test: Neurotoxicity in mouse at 100 mg/kg, ip after 2 hrs by rotarod test; assay type: toxicity, organism-based; conditions: in vivo
Procedure, shortened: (§1)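 Mice were dosed ip with compound suspended in 0.5% methylcellulose. Rotarod: a 1 in. knurled rod turning at 6 rpm. Neurotoxicity was scored as failure to stay on the rod for at least 1 min in each of three trials. Results are given as the number of animals affected out of the number tested.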

Mus musculus [2] = test: Neurotoxicity in mouse at 100 mg/kg, ip after 4 hrs by rotarod test; assay type: toxicity, organism-based; conditions: in vivo; procedure, shortened: as §1
Mus musculus [3] = test: Neurotoxicity in mouse at 30 mg/kg, ip after 0.5 hrs by rotarod test; assay type: toxicity, organism-based; conditions: in vivo; procedure, shortened: as §1
Mus musculus [4] = test: Anticonvulsant activity in mouse assessed as protection against maximal electric shock-induced seizures at 30 mg/kg, ip measured after 0.5 hrs; assay type: functional, organism-based
Procedure, shortened: (§2)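 Mice dosed ip with suspension in 0.5% methylcellulose; maximal electroshock applied at the listed time after dosing. Protection = abolition of hindlimb tonic extension component of seizure; reported as animals protected/animals tested.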

Mus musculus [5] = test: Anticonvulsant activity in mouse assessed as protection against subcutaneous pentylenetetrazol-induced seizures at 300 mg/kg, ip measured after 4 hrs; assay type: functional, organism-based
Procedure, shortened: (§3)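 Mice dosed ip as 0.5% methylcellulose suspension; pentylenetetrazole 85 mg/kg in 0.9% NaCl injected subcutaneously into posterior midline, animals watched at least 30 min. Protection = no threshold seizure (single clonic spasm episode lasting ≥5 s); scored protected/tested.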

Mus musculus [6] = test: Anticonvulsant activity in mouse assessed as protection against maximal electric shock-induced seizures at 100 mg/kg, ip measured after 4 hrs; assay type: functional, organism-based; procedure, shortened: as §2
Mus musculus [7] = test: Anticonvulsant activity in mouse assessed as protection against subcutaneous pentylenetetrazol-induced seizures at 30 mg/kg, ip measured after 0.5 hrs; assay type: functional, organism-based; procedure, shortened: as §3
Mus musculus [8] = test: Anticonvulsant activity in mouse assessed as protection against subcutaneous pentylenetetrazol-induced seizures at 30 mg/kg, ip measured after 4 hrs; assay type: functional, organism-based; procedure, shortened: as §3
Mus musculus [9] = test: Anticonvulsant activity in mouse assessed as protection against maximal electric shock-induced seizures at 100 mg/kg, ip measured after 0.5 hrs; assay type: functional, organism-based; procedure, shortened: as §2
Mus musculus [10] = test: Neurotoxicity in mouse at 30 mg/kg, ip after 4 hrs by rotarod test; assay type: toxicity, organism-based; conditions: in vivo; procedure, shortened: as §1
Mus musculus [11] = test: Anticonvulsant activity in mouse assessed as protection against subcutaneous pentylenetetrazol-induced seizures at 100 mg/kg, ip measured after 0.5 hrs; assay type: functional, organism-based; procedure, shortened: as §3
Mus musculus [12] = test: Neurotoxicity in mouse at 300 mg/kg, ip after 0.5 hrs by rotarod test; assay type: toxicity, organism-based; conditions: in vivo; procedure, shortened: as §1
Mus musculus [13] = test: Anticonvulsant activity in mouse assessed as protection against maximal electric shock-induced seizures at 30 mg/kg, ip measured after 4 hrs; assay type: functional, organism-based; procedure, shortened: as §2
Mus musculus [14] = test: Neurotoxicity in mouse at 100 mg/kg, ip after 0.5 hrs by rotarod test; assay type: toxicity, organism-based; conditions: in vivo; procedure, shortened: as §1
Mus musculus [15] = test: Anticonvulsant activity in mouse assessed as protection against maximal electric shock-induced seizures at 10 mg/kg, ip measured after 0.5 hrs; assay type: functional, organism-based; procedure, shortened: as §2
Mus musculus [16] = test: Anticonvulsant activity in mouse assessed as protection against maximal electric shock-induced seizures at 3 mg/kg, ip measured after 0.5 hrs; assay type: functional, organism-based; procedure, shortened: as §2
Mus musculus [17] = test: Anticonvulsant activity in mouse assessed as protection against subcutaneous pentylenetetrazol-induced seizures at 100 mg/kg, ip measured after 4 hrs; assay type: functional, organism-based; procedure, shortened: as §3
Mus musculus [18] = test: Anticonvulsant activity in mouse assessed as protection against maximal electric shock-induced seizures at 300 mg/kg, ip measured after 0.5 hrs; assay type: functional, organism-based; procedure, shortened: as §2
Mus musculus [19] = test: Anticonvulsant activity in mouse assessed as protection against maximal electric shock-induced seizures at 300 mg/kg, ip measured after 4 hrs; assay type: functional, organism-based; procedure, shortened: as §2
Rattus norvegicus [20] = test: Neurotoxicity in rat at 30 mg/kg, po after […] by rotarod test; assay type: toxicity, organism-based; conditions: in vivo
Mus musculus [21] = test: Neurotoxicity in mouse at 300 mg/kg, ip after 4 hrs by rotarod test; assay type: toxicity, organism-based; conditions: in vivo; procedure, shortened: as §1
Mus musculus [22] = test: Anticonvulsant activity in mouse assessed as protection against subcutaneous pentylenetetrazol-induced seizures at 300 mg/kg, ip measured after 0.5 hrs; assay type: functional, organism-based; procedure, shortened: as §3
Rattus norvegicus [23] = test: Neurotoxicity in rat at 30 mg/kg, po after 0.5 hrs by rotarod test; assay type: toxicity, organism-based; conditions: in vivo
Rattus norvegicus [24] = test: Anticonvulsant activity in rat assessed as protection against maximal electric shock-induced seizures at 30 mg/kg, po measured after […]; assay type: functional, organism-based
Rattus norvegicus [25] = test: Neurotoxicity in rat at 30 mg/kg, po after 4 hrs by rotarod test; assay type: toxicity, organism-based; conditions: in vivo
Rattus norvegicus [26] = test: Neurotoxicity in rat at 30 mg/kg, po after 1 hr by rotarod test; assay type: toxicity, organism-based; conditions: in vivo
Rattus norvegicus [27] = test: Neurotoxicity in rat at 30 mg/kg, po after 2 hrs by rotarod test; assay type: toxicity, organism-based; conditions: in vivo
Rattus norvegicus [28] = test: Anticonvulsant activity in rat assessed as protection against maximal electric shock-induced seizures at 30 mg/kg, po measured after 1 hr; assay type: functional, organism-based
Procedure, shortened: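 Rats dosed ip or orally as 0.5% methylcellulose suspension; maximal electroshock at listed time. Protection = abolition of hindlimb tonic extension; 4 rats per group, scored protected/tested.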

Mus musculus [29] = test: Neurotoxicity in mouse at 50 mg/kg, ip after 4 hrs by rotarod test; assay type: toxicity, organism-based; conditions: in vivo; procedure, shortened: as §1
Mus musculus [30] = test: Neurotoxicity in mouse at 50 mg/kg, ip after 1 hr by rotarod test; assay type: toxicity, organism-based; conditions: in vivo; procedure, shortened: as §1
Mus musculus [31] = test: Neurotoxicity in mouse at 50 mg/kg, ip after 2 hrs by rotarod test; assay type: toxicity, organism-based; conditions: in vivo; procedure, shortened: as §1
Vibrio harveyi [32] = test: Mutagenicity in Vibrio harveyi BB7M assessed as number of colonies after 48 hrs (reference value: 13 to 14 no_unit); assay type: ADME, organism-based; conditions: in vivo
Procedure, shortened: (§4)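 Vibrio harveyi mutagenicity test: test compound was added to exponentially growing cultures (A600 = 0.1, 30 °C) and grown to OD600 0.3–0.4. Then 5 × 10^6 cells were plated on BOSS agar with neomycin (final 100 µg/mL) and incubated 48 h at 30 °C. Neomycin-resistant colonies were counted. Triplicate; controls were water, DMSO and NQNO 40 ng/mL.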

Vibrio harveyi [33] = test: Mutagenicity in Vibrio harveyi BB7X assessed as number of colonies after 48 hrs (reference value: 15 to 16 no_unit); assay type: ADME, organism-based; conditions: in vivo; procedure, shortened: as §4
in vitro [34] = conditions: mouse, liver microsomes
Vibrio harveyi [35] = test: Antimutagenic activity against Vibrio harveyi BB7XM assessed as inhibition of NQNO-induced mutagenicity after 48 hrs; assay type: functional
Procedure, shortened: (§5)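 V. harveyi cultures grown exponentially to A600 0.1 at 30 °C, exposed to test compound for 15 min, then to NQNO, and grown on to A600 0.3–0.4. 5 × 10⁶ cells plated on BOSS agar with neomycin (100, final). Neomycin-resistant colonies counted after 48 h at 30 °C. Result given as % inhibition of NQNO mutagenicity; three independent repeats.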

Vibrio harveyi [36] = test: Antimutagenic activity against Vibrio harveyi BB7X assessed as inhibition of NQNO-induced mutagenicity after 48 hrs; assay type: functional; procedure, shortened: as §5
Vibrio harveyi [37] = test: Mutagenicity in Vibrio harveyi BB7XM assessed as number of colonies after 48 hrs (reference value: 14 no_unit); assay type: ADME, organism-based; conditions: in vivo; procedure, shortened: as §4
[38] = Retention time of the compound in mouse liver microsomes at 20 uM preincubated for 15 mins followed by addition of NADPH-regenerating system measured after 5 to 90 mins by […] analysis; assay type: ADME
Procedure, shortened: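 Mouse liver microsomes (0.4 mg/mL) with test compound (20 µM) in 100 mM potassium phosphate, pH 7.4, were preincubated 15 min at 37 °C. An NADPH-regenerating system was then added and incubation ran 5–90 min at 37 °C. Levallorphan (20 µM) served as internal standard, and reactions were quenched with perchloric acid. The supernatant was analysed by UPLC/MS. Duplicate incubations.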

in vitro [39] = conditions: mouse, liver microsomes; remark: listed apart in the source
Vibrio harveyi [40] = test: Antimutagenic activity against Vibrio harveyi BB7 assessed as inhibition of NQNO-induced mutagenicity after 48 hrs; assay type: functional; procedure, shortened: as §5
Vibrio harveyi [41] = test: Antimutagenic activity against Vibrio harveyi BB7M assessed as inhibition of NQNO-induced mutagenicity after 48 hrs; assay type: functional; procedure, shortened: as §5
Vibrio harveyi [42] = test: Mutagenicity in Vibrio harveyi BB7 assessed as number of colonies after 48 hrs (reference value: 13 to 14 no_unit); assay type: ADME, organism-based; conditions: in vivo; procedure, shortened: as §4

Row | Structure (SMILES) | Activity (Mus musculus [2]) | Activity (Mus musculus [3]) | Activity (Mus musculus [4]) | Activity (Mus musculus [6]) | Activity (Mus musculus [7]) | Activity (Mus musculus [8]) | Activity (Mus musculus [9]) | Activity (Mus musculus [10]) | Activity (Mus musculus [11]) | Activity (Mus musculus [12]) | Activity (Mus musculus [13]) | Activity (Mus musculus [14]) | Activity (Mus musculus [17]) | further results
1 | Cc1cccc(OCCN2CCC(O)CC2)c1C | Non-toxic | – | – | – | – | – | – | – | – | – | – | – | – | Activity (Mus musculus [1]): Non-toxic
2 | CCC(CO)NCCOCCOc1c(C)cccc1C (stereo not drawn) | – | Non-toxic | inactive | inactive | inactive | inactive | Active | Non-toxic | inactive | Toxic | inactive | Toxic | – | Activity (Mus musculus [5]): inactive
3 | Cc1cc(C)c(OCCN[C@H](C)CO)c(C)c1 | Non-toxic | Non-toxic | Active | inactive | inactive | inactive | Active | Non-toxic | inactive | Toxic | inactive | Toxic | inactive | Activity (Mus musculus [15]): inactive; Activity (Mus musculus [16]): inactive
4 | Cc1cc(C)c(OCCNCC(O)c2ccccc2)c(C)c1 (stereo not drawn) | Non-toxic | Non-toxic | inactive | inactive | inactive | – | Active | Non-toxic | inactive | – | inactive | Non-toxic | – | Activity (Mus musculus [18]): Active; Activity (Mus musculus [19]): Active; Activity (Rattus norvegicus [20]): Non-toxic; Activity (Mus musculus [21]): Non-toxic; Activity (Mus musculus [22]): inactive; Activity (Rattus norvegicus [23]): Non-toxic; Activity (Rattus norvegicus [24]): inactive; Activity (Rattus norvegicus [25]): Non-toxic; Activity (Rattus norvegicus [26]): Non-toxic; Activity (Rattus norvegicus [27]): Non-toxic; Activity (Rattus norvegicus [28]): inactive
5 | Cc1cccc(OCCNCC(O)c2ccccc2)c1C (stereo not drawn) | – | Non-toxic | inactive | inactive | – | inactive | inactive | Non-toxic | inactive | – | inactive | – | inactive | Activity (Mus musculus [18]): inactive; Activity (Mus musculus [5]): inactive; Activity (Mus musculus [19]): inactive; Activity (Mus musculus [21]): Non-toxic; Activity (Mus musculus [22]): inactive
6 | Cc1cccc(C)c1OCCOCCN[C@H](C)CO | – | Non-toxic | – | – | – | – | – | Non-toxic | – | Toxic | – | Toxic | – | Activity (Mus musculus [29]): Non-toxic; Activity (Mus musculus [30]): Non-toxic; Activity (Mus musculus [31]): Non-toxic
7 | Cc1cc(C)c(OCCOCCNC(C)CO)c(C)c1 (stereo not drawn) | Non-toxic | Non-toxic | inactive | – | inactive | inactive | Active | Non-toxic | inactive | Toxic | inactive | – | inactive | Activity (Vibrio harveyi [32]): 19; Activity (Vibrio harveyi [33]): 24; half-life at 20 µM (in vitro [34]): 2.27 h; inhibition (INH) (Vibrio harveyi [35]): 43%; inhibition (INH) (Vibrio harveyi [36]): 38%; Activity (Vibrio harveyi [37]): 24; Retention_time [38]: 4.31 min; microsomal CLint at 20 µM (in vitro [39]): 13 µL/min/mg; inhibition (INH) (Vibrio harveyi [40]): 81%; inhibition (INH) (Vibrio harveyi [41]): 62%; Activity (Vibrio harveyi [42]): 25
